# From ChEMBL document CHEMBL5058577, “EUbOPEN Chemogenomics Library 2 (Multiplex)” (2022)
# Test system: HEK-293T
# Test: Multiplex assay against HEK293T
# Type: toxicity, cell-based
# Conditions: human
# Method in brief: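 Compound was added to live cells that had been stained at seeding with Hoechst33342, BioTracker Green Microtubule Cytoskeleton Dye, MitoTracker Red and Annexin V Alexa Fluor 680, and imaging followed on a CQ1 microscope at 37°C and 5% CO2. CellPathfinder machine-learning gating divided cells into Hoechst high-intensity objects or normal cells, normal cells into healthy, pyknosed or fragmented nuclei, and pyknosed cells into mitotic or apoptotic. Tubulin, mitochondrial-mass and membrane-permeability phenotypes are per cents of healthy-nucleus cells.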
# [1] = 12 h, 1 µM, compound concentration 1 uM, replicate 1
# [2] = 12 h, 1 µM, compound concentration 1 uM, replicate 2
# [3] = 12 h, 10 µM, compound concentration 10 uM, replicate 1
# [4] = 12 h, 10 µM, compound concentration 10 uM, replicate 2
# [5] = 24 h, 1 µM, compound concentration 1 uM, replicate 1
# [6] = 24 h, 1 µM, compound concentration 1 uM, replicate 2
# [7] = 24 h, 10 µM, compound concentration 10 uM, replicate 1
# [8] = 24 h, 10 µM, compound concentration 10 uM, replicate 2
# [9] = 48 h, 1 µM, compound concentration 1 uM, replicate 1
# [10] = 48 h, 1 µM, compound concentration 1 uM, replicate 2
# [11] = 48 h, 10 µM, compound concentration 10 uM, replicate 1
# [12] = 48 h, 10 µM, compound concentration 10 uM, replicate 2
smiles,measurement,setting,value
CCNC1(C(N)=O)CCN(c2ncnc3c2nc(-c2ccccc2Cl)n3-c2ccc(Cl)cc2)CC1 [OTENABANT],Population Apoptotic (%),[1],51%
same,Population Fragmented Nuclei (%),[1],8%
same,Population Healthy Nuclei (%),[1],80%
same,Population Hoechst High Intensity Objects (%),[1],10%
same,Population Membrane Permeable-Phenotype (%),[1],0%
same,Population Mitochondria Different-Phenotype (%),[1],48%
same,Population Mitotic Cells (%),[1],48%
same,Population Normal (%),[1],89%
same,Population Pyknosed Nuclei (%),[1],10%
same,Population Tubulin-Different-Phenotype (%),[1],52%
same,Total Cell Count,[1],401
same,Population Apoptotic (%),[2],58%
same,Population Healthy Nuclei (%),[2],76%
same,Population Hoechst High Intensity Objects (%),[2],6%
same,Population Mitochondria Different-Phenotype (%),[2],66%
same,Population Mitotic Cells (%),[2],41%
same,Population Normal (%),[2],93%
same,Population Pyknosed Nuclei (%),[2],15%
same,Population Tubulin-Different-Phenotype (%),[2],44%
same,Total Cell Count,[2],333
same,Population Apoptotic (%),[3],46%
same,Population Fragmented Nuclei (%),[3],3%
same,Population Healthy Nuclei (%),[3],74%
same,Population Hoechst High Intensity Objects (%),[3],16%
same,Population Membrane Permeable-Phenotype (%),[3],0%
same,Population Mitochondria Different-Phenotype (%),[3],82%
same,Population Mitotic Cells (%),[3],53%
same,Population Normal (%),[3],83%
same,Population Pyknosed Nuclei (%),[3],22%
same,Population Tubulin-Different-Phenotype (%),[3],50%
same,Total Cell Count,[3],381
same,Population Apoptotic (%),[4],63%
same,Population Fragmented Nuclei (%),[4],4%
same,Population Healthy Nuclei (%),[4],67%
same,Population Hoechst High Intensity Objects (%),[4],9%
same,Population Mitochondria Different-Phenotype (%),[4],96%
same,Population Mitotic Cells (%),[4],36%
same,Population Normal (%),[4],90%
same,Population Pyknosed Nuclei (%),[4],27%
same,Population Tubulin-Different-Phenotype (%),[4],43%
same,Total Cell Count,[4],251
same,Population Apoptotic (%),[5],49%
same,Population Fragmented Nuclei (%),[5],8%
same,Population Healthy Nuclei (%),[5],80%
same,Population Hoechst High Intensity Objects (%),[5],5%
same,Population Membrane Permeable-Phenotype (%),[5],0%
same,Population Mitochondria Different-Phenotype (%),[5],43%
same,Population Mitotic Cells (%),[5],50%
same,Population Normal (%),[5],94%
same,Population Pyknosed Nuclei (%),[5],11%
same,Population Tubulin-Different-Phenotype (%),[5],44%
same,Total Cell Count,[5],474
same,Population Apoptotic (%),[6],40%
same,Population Fragmented Nuclei (%),[6],12%
same,Population Healthy Nuclei (%),[6],75%
same,Population Mitochondria Different-Phenotype (%),[6],47%
same,Population Mitotic Cells (%),[6],59%
same,Population Tubulin-Different-Phenotype (%),[6],41%
same,Total Cell Count,[6],442
same,Population Apoptotic (%),[7],40%
same,Population Fragmented Nuclei (%),[7],8%
same,Population Healthy Nuclei (%),[7],71%
same,Population Hoechst High Intensity Objects (%),[7],17%
same,Population Membrane Permeable-Phenotype (%),[7],1%
same,Population Mitochondria Different-Phenotype (%),[7],79%
same,Population Mitotic Cells (%),[7],59%
same,Population Normal (%),[7],82%
same,Population Pyknosed Nuclei (%),[7],19%
same,Population Tubulin-Different-Phenotype (%),[7],56%
same,Total Cell Count,[7],452
same,Population Apoptotic (%),[8],64%
same,Population Fragmented Nuclei (%),[8],6%
same,Population Healthy Nuclei (%),[8],77%
same,Population Hoechst High Intensity Objects (%),[8],13%
same,Population Membrane Permeable-Phenotype (%),[8],0%
same,Population Mitochondria Different-Phenotype (%),[8],95%
same,Population Mitotic Cells (%),[8],35%
same,Population Normal (%),[8],86%
same,Population Pyknosed Nuclei (%),[8],15%
same,Population Tubulin-Different-Phenotype (%),[8],53%
same,Total Cell Count,[8],283
same,Population Apoptotic (%),[9],34%
same,Population Fragmented Nuclei (%),[9],12%
same,Population Healthy Nuclei (%),[9],78%
same,Population Hoechst High Intensity Objects (%),[9],4%
same,Population Membrane Permeable-Phenotype (%),[9],1%
same,Population Mitochondria Different-Phenotype (%),[9],29%
same,Population Mitotic Cells (%),[9],65%
same,Population Normal (%),[9],95%
same,Population Pyknosed Nuclei (%),[9],9%
same,Population Tubulin-Different-Phenotype (%),[9],30%
same,Total Cell Count,[9],766
same,Population Apoptotic (%),[10],32%
same,Population Fragmented Nuclei (%),[10],8%
same,Population Healthy Nuclei (%),[10],82%
same,Population Membrane Permeable-Phenotype (%),[10],0%
same,Population Mitochondria Different-Phenotype (%),[10],30%
same,Population Mitotic Cells (%),[10],68%
same,Population Pyknosed Nuclei (%),[10],8%
same,Total Cell Count,[10],604
same,Population Apoptotic (%),[11],52%
same,Population Fragmented Nuclei (%),[11],13%
same,Population Healthy Nuclei (%),[11],71%
same,Population Hoechst High Intensity Objects (%),[11],16%
same,Population Membrane Permeable-Phenotype (%),[11],2%
same,Population Mitochondria Different-Phenotype (%),[11],78%
same,Population Mitotic Cells (%),[11],47%
same,Population Normal (%),[11],83%
same,Population Pyknosed Nuclei (%),[11],15%
same,Population Tubulin-Different-Phenotype (%),[11],66%
same,Total Cell Count,[11],560
same,Population Apoptotic (%),[12],70%
same,Population Fragmented Nuclei (%),[12],10%
same,Population Healthy Nuclei (%),[12],77%
same,Population Hoechst High Intensity Objects (%),[12],14%
same,Population Membrane Permeable-Phenotype (%),[12],0%
same,Population Mitochondria Different-Phenotype (%),[12],89%
same,Population Mitotic Cells (%),[12],29%
same,Population Normal (%),[12],85%
same,Population Pyknosed Nuclei (%),[12],12%
same,Population Tubulin-Different-Phenotype (%),[12],57%
same,Total Cell Count,[12],325
C[C@H](NC(=O)c1c(C(F)F)nn(C)c1Oc1cccc(C(F)(F)F)c1)c1ccc(C(=O)O)cc1 [PALUPIPRANT],Population Apoptotic (%),[1],40%
same,Population Fragmented Nuclei (%),[1],6%
same,Population Healthy Nuclei (%),[1],80%
same,Population Hoechst High Intensity Objects (%),[1],7%
same,Population Membrane Permeable-Phenotype (%),[1],0%
same,Population Mitochondria Different-Phenotype (%),[1],44%
same,Population Mitotic Cells (%),[1],59%
same,Population Normal (%),[1],92%
same,Population Pyknosed Nuclei (%),[1],13%
same,Population Tubulin-Different-Phenotype (%),[1],28%
same,Total Cell Count,[1],407
same,Population Apoptotic (%),[2],27%
same,Population Healthy Nuclei (%),[2],83%
same,Population Hoechst High Intensity Objects (%),[2],5%
same,Population Mitochondria Different-Phenotype (%),[2],60%
same,Population Mitotic Cells (%),[2],72%
same,Population Normal (%),[2],94%
same,Population Pyknosed Nuclei (%),[2],10%
same,Total Cell Count,[2],475
same,Population Apoptotic (%),[3],38%
same,Population Fragmented Nuclei (%),[3],7%
same,Population Healthy Nuclei (%),[3],76%
same,Population Hoechst High Intensity Objects (%),[3],7%
same,Population Membrane Permeable-Phenotype (%),[3],0%
same,Population Mitochondria Different-Phenotype (%),[3],55%
same,Population Mitotic Cells (%),[3],61%
same,Population Normal (%),[3],92%
same,Population Pyknosed Nuclei (%),[3],16%
same,Population Tubulin-Different-Phenotype (%),[3],40%
same,Total Cell Count,[3],371
same,Population Apoptotic (%),[4],60%
same,Population Fragmented Nuclei (%),[4],5%
same,Population Healthy Nuclei (%),[4],77%
same,Population Hoechst High Intensity Objects (%),[4],10%
same,Population Mitochondria Different-Phenotype (%),[4],68%
same,Population Mitotic Cells (%),[4],40%
same,Population Normal (%),[4],89%
same,Population Pyknosed Nuclei (%),[4],17%
same,Population Tubulin-Different-Phenotype (%),[4],27%
same,Total Cell Count,[4],293
same,Population Apoptotic (%),[5],36%
same,Population Fragmented Nuclei (%),[5],9%
same,Population Healthy Nuclei (%),[5],80%
same,Population Hoechst High Intensity Objects (%),[5],5%
same,Population Membrane Permeable-Phenotype (%),[5],1%
same,Population Mitochondria Different-Phenotype (%),[5],27%
same,Population Mitotic Cells (%),[5],63%
same,Population Normal (%),[5],94%
same,Population Pyknosed Nuclei (%),[5],10%
same,Population Tubulin-Different-Phenotype (%),[5],18%
same,Total Cell Count,[5],527
same,Population Apoptotic (%),[6],46%
same,Population Fragmented Nuclei (%),[6],7%
same,Population Healthy Nuclei (%),[6],83%
same,Population Hoechst High Intensity Objects (%),[6],4%
same,Population Membrane Permeable-Phenotype (%),[6],0%
same,Population Mitochondria Different-Phenotype (%),[6],35%
same,Population Mitotic Cells (%),[6],53%
same,Population Normal (%),[6],95%
same,Population Pyknosed Nuclei (%),[6],9%
same,Population Tubulin-Different-Phenotype (%),[6],19%
same,Total Cell Count,[6],604
same,Population Apoptotic (%),[7],26%
same,Population Fragmented Nuclei (%),[7],9%
same,Population Healthy Nuclei (%),[7],74%
same,Population Hoechst High Intensity Objects (%),[7],3%
same,Population Membrane Permeable-Phenotype (%),[7],0%
same,Population Mitochondria Different-Phenotype (%),[7],46%
same,Population Mitotic Cells (%),[7],73%
same,Population Normal (%),[7],96%
same,Population Pyknosed Nuclei (%),[7],16%
same,Population Tubulin-Different-Phenotype (%),[7],29%
same,Total Cell Count,[7],465
same,Population Apoptotic (%),[8],55%
same,Population Fragmented Nuclei (%),[8],7%
same,Population Healthy Nuclei (%),[8],79%
same,Population Hoechst High Intensity Objects (%),[8],7%
same,Population Mitochondria Different-Phenotype (%),[8],52%
same,Population Mitotic Cells (%),[8],44%
same,Population Normal (%),[8],92%
same,Population Pyknosed Nuclei (%),[8],13%
same,Population Tubulin-Different-Phenotype (%),[8],19%
same,Total Cell Count,[8],353
same,Population Apoptotic (%),[9],25%
same,Population Fragmented Nuclei (%),[9],13%
same,Population Healthy Nuclei (%),[9],79%
same,Population Hoechst High Intensity Objects (%),[9],2%
same,Population Membrane Permeable-Phenotype (%),[9],1%
same,Population Mitochondria Different-Phenotype (%),[9],17%
same,Population Mitotic Cells (%),[9],75%
same,Population Normal (%),[9],97%
same,Population Pyknosed Nuclei (%),[9],7%
same,Population Tubulin-Different-Phenotype (%),[9],13%
same,Total Cell Count,[9],916
same,Population Apoptotic (%),[10],21%
same,Population Fragmented Nuclei (%),[10],14%
same,Population Healthy Nuclei (%),[10],78%
same,Population Hoechst High Intensity Objects (%),[10],4%
same,Population Membrane Permeable-Phenotype (%),[10],0%
same,Population Mitochondria Different-Phenotype (%),[10],18%
same,Population Mitotic Cells (%),[10],78%
same,Population Normal (%),[10],95%
same,Population Pyknosed Nuclei (%),[10],6%
same,Population Tubulin-Different-Phenotype (%),[10],9%
same,Total Cell Count,[10],867
same,Population Apoptotic (%),[11],29%
same,Population Fragmented Nuclei (%),[11],18%
same,Population Healthy Nuclei (%),[11],75%
same,Population Hoechst High Intensity Objects (%),[11],1%
same,Population Membrane Permeable-Phenotype (%),[11],1%
same,Population Mitochondria Different-Phenotype (%),[11],24%
same,Population Mitotic Cells (%),[11],70%
same,Population Normal (%),[11],98%
same,Population Pyknosed Nuclei (%),[11],6%
same,Population Tubulin-Different-Phenotype (%),[11],16%
same,Total Cell Count,[11],821
same,Population Apoptotic (%),[12],28%
same,Population Fragmented Nuclei (%),[12],15%
same,Population Healthy Nuclei (%),[12],77%
same,Population Hoechst High Intensity Objects (%),[12],3%
same,Population Membrane Permeable-Phenotype (%),[12],0%
same,Population Mitochondria Different-Phenotype (%),[12],28%
same,Population Mitotic Cells (%),[12],71%
same,Population Normal (%),[12],96%
same,Population Tubulin-Different-Phenotype (%),[12],17%
same,Total Cell Count,[12],554
